Results: ChEMBL document CHEMBL1129480, “Design and synthesis of 1-aminocycloalkane-1-carboxylic acid-substituted deltorphin analogues: unique delta and mu opioid activity in modified peptides” (J Med Chem, 1996)
Square brackets hold non-standard residues; d marks the D form. Peptide text beside a SMILES is read from it. Ac6c = NC1(C(=O)O)CCCCC1; Ac5c = NC1(C(=O)O)CCCC1; Ac3c = NC1(C(=O)O)CC1

Tests used:
[1] = molecular target: Delta-type opioid receptor (Rattus norvegicus, UniProt P33533); test: Displacement of [3H]DPDPE (0.63 nM) from Opioid receptor delta 1
Method in brief: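 Rat brain synaptosomal membranes, preincubated, incubated with [3H]DPDPE in 50 mM HEPES pH 7.5, 5 mM MgCl2, glycerol, protease inhibitors, 120 min at 22-23 °C. Nonspecific baseline from 2 µM unlabeled peptide. Filtered, washed with ice-cold buffer plus 0.01% BSA or lactalbumin. Duplicates, 6-14 concentrations over 1000-fold, or triplicates with 25-35 concentrations for one/two-site fits. Ki via Cheng-Prusoff.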

Mu-type opioid receptor [2] = molecular target: Mu-type opioid receptor (Rattus norvegicus, UniProt P33535); test: Displacement of [3H]DAGO (1.28 nM) from Opioid receptor mu 1
Method in brief: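 Rat brain synaptosomal membranes, preincubated, in 50 mM HEPES pH 7.5, 5 mM MgCl2, glycerol, protease inhibitors with [3H]DAGO for 120 min at 22-23 °C. Baseline set with 2 µM unlabeled peptide. Filtration, washes with ice-cold buffer containing 0.01% BSA or lactalbumin. Duplicates over 6-14 concentrations spanning 1000-fold, or triplicates with 25-35 concentrations fitted to one- or two-site models. Ki from IC50 by Cheng-Prusoff.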

Mu-type opioid receptor [3] = molecular target: Mu-type opioid receptor (Cavia porcellus, UniProt P97266); test: Compound was evaluated for its inhibitory activity towards Opioid receptor mu 1 of guinea pig ileum (GPI); type: tissue-based
Method in brief: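 Guinea pig ileum segment (2-3 cm) in 20 mL organ bath with 70 µM hexamethonium bromide and 0.125 µM mepyramine maleate, 95% O2/5% CO2, 36 °C. Transmural stimulation, 0.5 ms square pulses at 0.1 Hz, 1.5× maximal-twitch voltage (~30 V). Dose-response curves against reference agonists (dermorphin or morphine). IC50 as mean ± SE of four independent experiments.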

[4] = molecular target: Delta-type opioid receptor (Mus musculus, UniProt P32300); test: Inhibitory activity against Opioid receptor delta 1 of mouse vas deferens (MVD); type: tissue-based
Chain of Delta-type opioid receptor (Mus musculus, UniProt P32300) (P32300 whole entry): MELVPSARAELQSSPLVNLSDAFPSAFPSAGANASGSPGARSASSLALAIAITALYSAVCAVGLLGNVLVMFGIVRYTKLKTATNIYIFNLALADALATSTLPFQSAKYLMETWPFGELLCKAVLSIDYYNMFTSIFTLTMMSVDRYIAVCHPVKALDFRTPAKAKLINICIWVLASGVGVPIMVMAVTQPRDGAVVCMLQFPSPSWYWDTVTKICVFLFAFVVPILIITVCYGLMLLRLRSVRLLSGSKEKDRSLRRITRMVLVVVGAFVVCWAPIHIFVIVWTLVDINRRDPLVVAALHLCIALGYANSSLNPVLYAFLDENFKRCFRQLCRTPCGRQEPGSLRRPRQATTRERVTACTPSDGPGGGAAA

Chain of Mu-type opioid receptor (Rattus norvegicus, UniProt P33535) (P33535 whole entry): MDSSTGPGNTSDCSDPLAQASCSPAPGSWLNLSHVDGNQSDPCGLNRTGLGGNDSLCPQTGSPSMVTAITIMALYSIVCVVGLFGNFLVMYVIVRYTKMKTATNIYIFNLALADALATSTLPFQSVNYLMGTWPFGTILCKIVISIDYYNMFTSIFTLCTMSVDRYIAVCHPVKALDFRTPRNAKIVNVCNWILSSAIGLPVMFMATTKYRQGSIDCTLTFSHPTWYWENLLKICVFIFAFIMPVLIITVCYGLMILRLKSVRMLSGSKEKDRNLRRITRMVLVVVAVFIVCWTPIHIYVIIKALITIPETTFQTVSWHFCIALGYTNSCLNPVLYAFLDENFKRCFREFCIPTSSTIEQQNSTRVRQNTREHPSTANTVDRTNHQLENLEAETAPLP
Chain of Delta-type opioid receptor (Rattus norvegicus, UniProt P33533) (P33533 whole entry): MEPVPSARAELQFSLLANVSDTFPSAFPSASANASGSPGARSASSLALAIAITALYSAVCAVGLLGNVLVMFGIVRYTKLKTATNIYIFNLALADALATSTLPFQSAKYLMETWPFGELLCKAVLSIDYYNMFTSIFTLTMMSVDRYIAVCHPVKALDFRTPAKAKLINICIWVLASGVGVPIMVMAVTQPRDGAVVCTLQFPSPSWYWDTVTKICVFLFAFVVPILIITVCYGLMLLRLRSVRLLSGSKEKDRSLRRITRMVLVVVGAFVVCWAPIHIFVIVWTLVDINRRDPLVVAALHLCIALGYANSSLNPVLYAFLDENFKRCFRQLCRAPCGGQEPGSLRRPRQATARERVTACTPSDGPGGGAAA
Chain of Mu-type opioid receptor (Cavia porcellus, UniProt P97266) (P97266 whole entry): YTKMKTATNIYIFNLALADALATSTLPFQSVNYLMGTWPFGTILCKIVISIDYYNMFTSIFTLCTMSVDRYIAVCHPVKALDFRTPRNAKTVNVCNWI

Compound: CC(C)[C@H](NC(=O)[C@H](CC(=O)O)NC(=O)C1(NC(=O)[C@H](C)NC(=O)[C@@H](N)Cc2ccc(O)cc2)CC1)C(=O)N[C@H](C(=O)NCC(N)=O)C(C)C (H-YA[Ac3c]DVVG-NH2)
- Ki [1]: 19 nM
- Ki (Mu-type opioid receptor [2]): 10200 nM
- IC50 (Mu-type opioid receptor [3]): > 10000 nM
- IC50 [4]: 458 nM

Compound: CC(C)[C@H](NC(=O)[C@@H](NC(=O)C1(NC(=O)[C@H](Cc2ccccc2)NC(=O)[C@H](C)NC(=O)[C@@H](N)Cc2ccc(O)cc2)CCCCC1)C(C)C)C(=O)NCC(N)=O (H-YAF[Ac6c]VVG-NH2)
- Ki [1]: 0.045 nM
- Ki (Mu-type opioid receptor [2]): 2.45 nM
- IC50 (Mu-type opioid receptor [3]): 558 nM
- IC50 [4]: 0.52 nM

Compound: CC(C)[C@H](NC(=O)[C@@H](NC(=O)C1(NC(=O)[C@H](Cc2ccccc2)NC(=O)[C@H](C)NC(=O)[C@@H](N)Cc2ccc(O)cc2)CCCC1)C(C)C)C(=O)NCC(N)=O (H-YAF[Ac5c]VVG-NH2)
- Ki [1]: 0.054 nM
- Ki (Mu-type opioid receptor [2]): 0.58 nM
- IC50 (Mu-type opioid receptor [3]): 140 nM
- IC50 [4]: 0.19 nM

Compound: CC(C)[C@H](NC(=O)[C@H](CC(=O)O)NC(=O)[C@H](Cc1ccccc1)NC(=O)[C@@H](C)NC(=O)[C@@H](N)Cc1ccc(O)cc1)C(=O)N[C@H](C(=O)NCC(N)=O)C(C)C [DELTORPHIN C]
- Ki [1]: 0.15 nM
- Ki (Mu-type opioid receptor [2]): 147 nM
- IC50 (Mu-type opioid receptor [3]): 337 nM

Compound: CC(C)[C@H](NC(=O)[C@H](CC(=O)O)NC(=O)C1(NC(=O)[C@@H](N)Cc2ccc(O)cc2)CCCCC1)C(=O)N[C@H](C(=O)NCC(N)=O)C(C)C (H-Y[Ac6c]DVVG-NH2)
- Ki [1]: 5260 nM
- Ki (Mu-type opioid receptor [2]): 441000 nM

Compound: CC(C)[C@H](NC(=O)[C@H](CC(=O)O)NC(=O)C1(NC(=O)C2(NC(=O)[C@@H](N)Cc3ccc(O)cc3)CCCCC2)CCCCC1)C(=O)N[C@H](C(=O)NCC(N)=O)C(C)C (H-Y[Ac6c][Ac6c]DVVG-NH2)
- Ki [1]: 87.8 nM
- Ki (Mu-type opioid receptor [2]): 14800 nM

Compound: CC(C)[C@H](NC(=O)[C@@H](NC(=O)C1(NC(=O)[C@H](Cc2ccccc2)NC(=O)[C@H](C)NC(=O)[C@@H](N)Cc2ccc(O)cc2)CC1)C(C)C)C(=O)NCC(N)=O (H-YAF[Ac3c]VVG-NH2)
- Ki [1]: 0.054 nM
- Ki (Mu-type opioid receptor [2]): 0.27 nM
- IC50 (Mu-type opioid receptor [3]): 15 nM
- IC50 [4]: 0.43 nM

Compound: CC(C)[C@H](NC(=O)[C@H](CC(=O)O)NC(=O)C1(NC(=O)[C@H](C)NC(=O)[C@@H](N)Cc2ccc(O)cc2)CCCCC1)C(=O)N[C@H](C(=O)NCC(N)=O)C(C)C (H-YA[Ac6c]DVVG-NH2)
- Ki [1]: 3.28 nM
- Ki (Mu-type opioid receptor [2]): 5460 nM
- IC50 (Mu-type opioid receptor [3]): > 10000 nM
- IC50 [4]: 540 nM

Compound: CC(C)[C@H](NC(=O)[C@H](CC(=O)O)NC(=O)[C@H](Cc1ccccc1)NC(=O)C1(NC(=O)[C@@H](N)Cc2ccc(O)cc2)CCCCC1)C(=O)N[C@H](C(=O)NCC(N)=O)C(C)C (H-Y[Ac6c]FDVVG-NH2)
- Ki [1]: 2.48 nM
- Ki (Mu-type opioid receptor [2]): 3110 nM

Compound: CC(C)[C@H](NC(=O)[C@H](CC(=O)O)NC(=O)C1(NC(=O)[C@H](C)NC(=O)[C@@H](N)Cc2ccc(O)cc2)CCCC1)C(=O)N[C@H](C(=O)NCC(N)=O)C(C)C (H-YA[Ac5c]DVVG-NH2)
- Ki [1]: 15.4 nM
- Ki (Mu-type opioid receptor [2]): 6820 nM
- IC50 (Mu-type opioid receptor [3]): > 10000 nM
- IC50 [4]: 1640 nM
